Measured values from ChEMBL document CHEMBL1134395, “Angular methoxy-substituted furo- and pyranoquinolinones as blockers of the voltage-gated potassium channel Kv1.3” (J Med Chem, 2001).
pIC50: −log10 of the molar value. Several values for one entry are separate records, joined by “and”; a condition that tells them apart may be missing. Equal entries are not always repeated.

Tests used:
N1E-115 [1] = type: functional, Mus musculus; conditions: at 50 µM
N1E-115 [2] = experiment: Blockade of peak steady-state Na+ currents of neuroblastoma cells N1E-115 at 100 uM; type: functional, Mus musculus
Method in brief: (§1)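 Same N1E-115 whole-cell recordings and solutions (holding −80 mV, room temperature, 5% DMSO). Peak Na+ current is taken at pulses to 0 mV and normalized to the current in control bathing medium. Reported as mean of at least three experiments.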

N1E-115 [3] = experiment: Blockade of peak steady-state K+ currents of neuroblastoma cells N1E-115 at 100 uM; type: functional, Mus musculus
Method in brief: (§2)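 Whole-cell patch clamp at room temperature on N1E-115 neuroblastoma cells, grown in DMEM with 10% FCS. Bath: 125 mM NaCl, 5.5 KCl, 1.5 CaCl2, 2.0 MgCl2, 25 glucose, 5 HEPES, pH 7.4, with 5% DMSO. Pipette: 120 KF, 10 KCl, 10 NaCl, 10 HEPES, 10 EGTA, pH 7.2. Holding −80 mV, 100 ms pulses to 40 mV; peak steady-state K+ current normalized to control bath; mean of ≥3 cells.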

[4] = biological target: Potassium voltage-gated channel subfamily A member 3 (Mus musculus) (UniProt P16390); conditions: at 50 µM
N1E-115 [5] = type: functional, Mus musculus; conditions: at 50 µM; remark: listed apart in the source
N1E-115 [6] = experiment: Blockade of peak steady-state Na+ currents of neuroblastoma cells N1E-115 at 25 uM; type: functional, Mus musculus
Method in brief: as §1

[7] = biological target: Potassium voltage-gated channel subfamily A member 3 (Mus musculus) (UniProt P16390); experiment: Blockade of peak steady-state K+ currents of Kv1.3 channels in mouse fibroblasts L929 at 25 uM; type: functional
Method in brief: (§3)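 Whole-cell patch clamp at room temperature on L929 fibroblasts stably transfected with mKv1.3, grown in DMEM with 10% FCS and 300 µg/mL G418. Bath: 160 mM NaCl, 4.5 KCl, 2.0 CaCl2, 1.0 MgCl2, 5 HEPES, pH 7.4, with 5% DMSO. Pipette: 120 KF, 20 KCl, 10 HEPES, 10 EGTA, pH 7.2. Holding −80 mV, 200 ms pulses to 40 mV; peak steady-state current normalized to control bath; mean of ≥3 cells.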

[8] = biological target: T1, Potassium voltage-gated channel subfamily A member 3 (Mus musculus, UniProt P16390); experiment: Blockade of peak steady-state K+ currents of voltage-gated potassium channel subunit Kv1.3 in mouse fibroblasts L929 at 50 uM; type: functional; conditions: in the assay text read “at different concentrations” for “at 50 uM”
Method in brief: as §3

N1E-115 [9] = experiment: Inhibition of N1E-115 cells Kv channels; type: functional, cell-based; conditions: Mus musculus
Method in brief: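 Whole-cell patch clamp on N1E-115 cells. Holding −80 mV, steps to 40 mV; room temperature, bath with 5% DMSO. Peak K+ block is measured at several concentrations, and a modified Hill equation is fitted to give the half-blocking concentration, reported ± SEM.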

[10] = biological target: Potassium voltage-gated channel subfamily A member 3 (Mus musculus) (UniProt P16390); experiment: Blockade of peak steady-state K+ currents of Kv1.3 channels in mice fibroblasts L929 at 50 uM; type: functional
Method in brief: as §3

[11] = biological target: Potassium voltage-gated channel subfamily A member 3 (Mus musculus) (UniProt P16390); experiment: Blockade of peak steady-state K+ currents of voltage-gated potassium channel subunit Kv1.3 expressed in mouse fibroblasts L929 at 50 uM; type: functional
Method in brief: as §3

[12] = biological target: Potassium voltage-gated channel subfamily A member 3 (Mus musculus) (UniProt P16390); experiment: Blockade of peak steady-state K+ currents of Kv1.3 channels in mice fibroblasts L929 at 25 uM; type: functional
Method in brief: as §3

N1E-115 [13] = experiment: Blockade of peak steady-state K+ currents of neuroblastoma cells N1E-115 at 25 uM; type: functional, Mus musculus
Method in brief: as §2

N1E-115 [14] = experiment: Blockade of peak steady-state Na+ currents of neuroblastoma cells N1E-115 at 50 uM; type: functional, Mus musculus
Method in brief: as §1

[15] = biological target: T1, Potassium voltage-gated channel subfamily A member 3; experiment: Inhibition of voltage-gated potassium channel subunit Kv1.3 expressed in L929 cells; type: functional, cell-based
Method in brief: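 Whole-cell patch clamp on mKv1.3-transfected L929 cells. Holding −80 mV, 200 ms steps to 40 mV; room temperature, bath with 5% DMSO. Peak K+ block is measured at several concentrations, and a modified Hill equation is fitted to give the half-blocking concentration, reported ± SEM.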

Potassium voltage-gated channel subfamily A member 3 (Mus musculus), sequence (P16390 whole entry): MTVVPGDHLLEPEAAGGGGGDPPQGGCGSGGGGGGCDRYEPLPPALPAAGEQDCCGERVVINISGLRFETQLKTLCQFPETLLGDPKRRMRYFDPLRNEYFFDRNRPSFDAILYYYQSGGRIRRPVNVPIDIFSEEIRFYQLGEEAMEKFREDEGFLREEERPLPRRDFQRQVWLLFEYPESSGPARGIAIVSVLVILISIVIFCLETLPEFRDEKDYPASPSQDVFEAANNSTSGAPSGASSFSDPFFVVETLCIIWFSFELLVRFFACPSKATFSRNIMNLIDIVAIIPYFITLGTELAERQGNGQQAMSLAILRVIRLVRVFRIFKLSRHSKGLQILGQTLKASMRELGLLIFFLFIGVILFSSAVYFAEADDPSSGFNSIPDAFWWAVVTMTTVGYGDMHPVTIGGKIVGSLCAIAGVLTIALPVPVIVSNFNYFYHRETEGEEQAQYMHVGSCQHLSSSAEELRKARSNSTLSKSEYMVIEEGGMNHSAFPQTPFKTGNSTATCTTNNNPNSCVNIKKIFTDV
T1 sequence (P16390 whole entry): as above

| SMILES | BK [4] [%] | BK (N1E-115 [1]) | BNa (N1E-115 [5]) [%] | also measured |
| --- | --- | --- | --- | --- |
| Cn1c2c(c(=O)c3cc(O)ccc31)CC(C(C)(C)O)O2 (configuration not stated) |  | 7% |  | BNa (N1E-115 [2]): 13% |
| CC1(C)Oc2nc3ccccc3c(O)c2CC1SS(=O)(=O)O (configuration not stated) |  |  |  | BK (N1E-115 [3]): 0%; BNa (N1E-115 [2]): 6% |
| COc1c2ccccc2nc2occc12 [DICTAMNINE] | 23 | 31% | 0 |  |
| COc1ccc2c(c1)c(=O)c1c(n2C)OC(C(C)(C)O)C1 (configuration not stated) |  | 0% |  | BNa (N1E-115 [6]): 0%; BK [7]: 1% |
| COc1cc2nc3occc3c(OC)c2cc1OC [KOKUSAGININE] | 51 | 22% | 0 | pIC50 [8]: 4.31; pIC50 (N1E-115 [9]): 3.70 |
| COc1ccc2c3c(c(=O)n(C)c2c1OC)C=CC(C)(C)O3 |  | 55% | 12 | BK [10]: 41% |
| CC(C)(O)C1Cc2c(O)nc3ccccc3c2O1 (configuration not stated) |  | 7% | 0 |  |
| CC1(C)Oc2nc3ccc(Br)cc3c(O)c2CC1Br (configuration not stated) |  | 32% | 1 | BK [11]: 35% |
| Cn1c(=O)c2c(c3ccccc31)OC(C(C)(C)O)C2 (configuration not stated) |  | 4% |  | BNa (N1E-115 [6]): 0%; BK [7]: 3% |
| COc1ccc2c(c1)c1c(c(=O)n2C)C=CC(C)(C)O1 |  | 64% | 12 | BNa (N1E-115 [6]): 1%; BK [12]: 88%; pIC50 [8]: 5.00; BK (N1E-115 [13]): 44%; BK [10]: 93%; pIC50 (N1E-115 [9]): 4.51 |
| Cn1c(=O)c2c(c3cc([N+](=O)[O-])ccc31)OC(C)(C)CC2 |  | 14% |  | BNa (N1E-115 [6]): 0%; BK [7]: 7% |
| COc1ccc(CCCN2CCC(COC(c3ccccc3)c3ccccc3)CC2)cc1 |  |  |  | pIC50 [8]: 6.55 |
| CC1(C)Oc2nc3ccccc3c(O)c2CC1O (configuration not stated) |  | 0% |  | BNa (N1E-115 [2]): 0% |
| COc1ccc2c(c1)c(=O)c1c(n2C)OC(C)(C)C(O)C1 (configuration not stated) |  | 6% | 3 |  |
| Cn1c2c(c(=O)c3cc(O)ccc31)CC(O)C(C)(C)O2 (configuration not stated) |  | 0% |  | BNa (N1E-115 [2]): 3% |
| Cn1c(=O)c2c(c3cc([N+](=O)[O-])ccc31)OC(C(C)(C)O)C2 (configuration not stated) |  | 4% | 0 |  |
| CC1(C)CCc2c(nc3ccccc3c2O)O1 | 7 | 6% | -18 |  |
| COc1ccc2c(c1)c(=O)c1cc(C(C)C)oc1n2C | 44 | 33% | 1 |  |
| COc1ccc2c(c1)c1c(c(=O)n2C)CC(C(C)(C)O)O1 (configuration not stated) |  | 0% |  | BNa (N1E-115 [6]): 0%; BK [7]: 0% |
| CC1(C)CCc2c(O)nc3ccc([N+](=O)[O-])cc3c2O1 |  | 23% | 8 |  |
| Cn1c2c(c(=O)c3ccccc31)CC(O)C(C)(C)O2 (configuration not stated) |  | 0% | 0 |  |
| COc1ccc2c(c1)c1oc(C(C)C)c(S(=O)(=O)[O-])c1c(=O)n2C.[Na+] |  |  |  | BNa (N1E-115 [6]): 0%; BK (N1E-115 [13]): 0% |
| COc1ccc2c(c1)c1c(c(=O)n2C)CCC(C)(C)O1 | 83 | 39% and 52% |  | BNa (N1E-115 [6]): 3%; BNa (N1E-115 [14]): 4%; BK [7]: 57%; pIC50 [15]: 4.74; pIC50 (N1E-115 [9]): 4.38 |
| CCCCC/N=c1\ccn(Cc2ccccc2)c2ccccc12 [CP-339818] |  |  |  | pIC50 [8]: 6.64 |
| Cn1c(=O)c2c(c3ccccc31)OC(C)(C)C(O)C2 (configuration not stated) |  | 15% | 4 | BK [7]: 4% |
| COc1ccc2c(OC)c3ccoc3nc2c1OC [SKIMMIANINE] | 13 | 20% | 6 |  |

Second part, led by results:

| BK [4] [%] | SMILES | BK (N1E-115 [1]) | BNa (N1E-115 [5]) [%] | also measured |
| --- | --- | --- | --- | --- |
| 10 | COc1ccc2c(c1)c(=O)c1c(n2C)OC(C)(C)CC1 | 7% | 0 |  |
| 15 | CC1(C)CCc2c(O)nc3ccccc3c2O1 | 37% | 3 |  |
| 48 | Cn1c(=O)c2c(c3ccccc31)OC(C)(C)CC2 | 65% | 7 |  |
| 1 | Cn1c2c(c(=O)c3ccccc31)CC(C(C)(C)O)O2 (configuration not stated) | 0% | 0 |  |
| 4 | COc1ccc2c(c1)c1c(c(=O)n2C)CC(O)C(C)(C)O1 (configuration not stated) | 21% | 2 |  |
| 98 | COc1ccc2c(c1)c1oc(C(C)C)cc1c(=O)n2C | 57% | 11 | BNa (N1E-115 [6]): 5%; pIC50 [8]: 5.30; BK [7]: 98%; BK (N1E-115 [13]): 32%; pIC50 (N1E-115 [9]): 4.42 |
| 70 | CC(C)c1cc2c(=O)n(C)c3ccccc3c2o1 | 42% | 11 | BNa (N1E-115 [6]): 0%; BK [7]: 44%; BK (N1E-115 [13]): 25% |
| 23 | CC(C)c1cc2c(=O)c3ccccc3n(C)c2o1 | 15% | 0 |  |
